Key:
[1] = Antiproliferative activity against human KB/HeLa cells by XTT assay; assay type: functional, cell-based
Outline: (§1)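 XTT metabolic read-out. Cells seeded at 1 × 10³–8 × 10⁴ cells/well for logarithmic growth and exposed to graded concentrations for 48 h. At least two replicates. IC50 from nonlinear regression of dose-response curves. LT12/MDR: rat LT12 with ectopic human MDR-1. L1210/VCR: MDR-1 expressing, MRP-1 negative.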

[2] = system: SK-OV-3; experiment: Antiproliferative activity against human SKOV3 cells by XTT assay; assay type: functional, cell-based
Outline: (§2)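 XTT metabolic-activity read-out of proliferation. Cells were seeded at 1 × 10³-8 × 10⁴ cells/well for logarithmic growth and exposed to a range of compound concentrations for 48 h. IC50 came from nonlinear regression of dose-response curves, with at least two replicates. The P388/Adr subline was doxorubicin-selected with elevated MDR-1.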

[3] = system: SF-268; experiment: Antiproliferative activity against human SF268 cells by XTT assay; assay type: functional, cell-based; outline: as §1
[4] = system: NCI-H460; experiment: Antiproliferative activity against human NCI-H460 cells by XTT assay; assay type: functional, cell-based; outline: as §1
[5] = system: RKO; experiment: Antiproliferative activity against human RKO cells by XTT assay; assay type: functional, cell-based
Outline: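 RKO colon cells with ecdysone-inducible p27Kip1. Day 1: plated with or without 3 µM ponasterone A for 24 h, giving G1 arrest when induced (2 × 10⁴ cells/well induced; 6 × 10³ not induced). Day 2: compound added (DMSO control) for 48 h at 37 °C, then standard XTT. At least duplicate. IC50 by nonlinear regression.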

[6] = system: RKO; experiment: Antiproliferative activity against human RKO cells containing ecdysone-inducible expression vector of p27kipl by XTT assay; assay type: functional, cell-based
Outline: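 RKO cells carried an ecdysone-inducible p27Kip1 vector and were tested with and without induction. On day 1 they were plated with or without 3 µM ponasterone A, which gives G1 arrest, at 2 × 10⁴ cells/well induced or 6 × 10³ not induced, then held 24 h at 37 °C. Compound was then added for 48 h at 37 °C, followed by a standard XTT assay. IC50 came from nonlinear regression, n ≥ 2.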

[7] = Antiproliferative activity against rat LT12 cells after 48 hrs by XTT assay; assay type: functional, cell-based; conditions: LT12, 48 h; outline: as §2
[8] = Antiproliferative activity against rat LT12 cells ectopic expression of human MDR1 after 48 hrs by XTT assay; assay type: functional, cell-based; conditions: LT12, 48 h; outline: as §1
[9] = system: L1210; experiment: Antiproliferative activity against mouse L1210 cells after 48 hrs by XTT assay; assay type: functional, cell-based; conditions: L1210, 48 h; outline: as §2
[10] = system: L1210; experiment: Antiproliferative activity against vincristine-resistance MRP1 negative mouse L1210 cells expressing human MDR1 after 48 hrs by XTT assay; assay type: functional, cell-based; conditions: L1210, 48 h; outline: as §1
[11] = system: P388; experiment: Antiproliferative activity against mouse P388 cells after 48 hrs by XTT assay; assay type: functional, cell-based; conditions: P388, 48 h; outline: as §2
[12] = system: P388; experiment: Antiproliferative activity against doxorubicin-resistant mouse P388 cells expressing MDR1 protein after 48 hrs by XTT assay; assay type: functional, cell-based; conditions: P388, 48 h; outline: as §2
[13] = Cell cycle arrest in human KB/HeLa cells assessed as G2/M phase accumulation after 24 hrs by FACS analysis; assay type: functional, cell-based
Outline: (§3)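 Subconfluent KB/HeLa cells exposed to a range of compound concentrations for 24 h at 37 °C, then detached and fixed in 70% ethanol. DNA stained with propidium iodide after RNase digestion and measured by flow cytometry. Cell-cycle phase fractions taken from cell cycle analysis software. At least two replicates.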

[14] = Cell cycle arrest in human KB/HeLa cells assessed as S phase accumulation at 0.1 nM after 24 hrs by FACS analysis; assay type: functional, cell-based; outline: as §3
[15] = Cell cycle arrest in human KB/HeLa cells assessed as G2/M phase accumulation at 0.1 nM after 24 hrs by FACS analysis; assay type: functional, cell-based; outline: as §3
[16] = Cell cycle arrest in human KB/HeLa cells assessed as G1 phase accumulation at 0.1 nM after 24 hrs by FACS analysis; assay type: functional, cell-based; outline: as §3
[17] = Cell cycle arrest in human KB/HeLa cells assessed as S phase accumulation at 0.3 nM after 24 hrs by FACS analysis; assay type: functional, cell-based; outline: as §3
[18] = Cell cycle arrest in human KB/HeLa cells assessed as G2/M phase accumulation at 0.3 nM after 24 hrs by FACS analysis; assay type: functional, cell-based; outline: as §3
[19] = Cell cycle arrest in human KB/HeLa cells assessed as G1 phase accumulation at 0.3 nM after 24 hrs by FACS analysis; assay type: functional, cell-based; outline: as §3
[20] = Cell cycle arrest in human KB/HeLa cells assessed as S phase accumulation at 1 nM after 24 hrs by FACS analysis; assay type: functional, cell-based; outline: as §3
[21] = Cell cycle arrest in human KB/HeLa cells assessed as G2/M phase accumulation at 1 nM after 24 hrs by FACS analysis; assay type: functional, cell-based; outline: as §3
[22] = Cell cycle arrest in human KB/HeLa cells assessed as G1 phase accumulation at 1 nM after 24 hrs by FACS analysis; assay type: functional, cell-based; outline: as §3
[23] = Cell cycle arrest in human KB/HeLa cells assessed as S phase accumulation at 3.16 nM after 24 hrs by FACS analysis; assay type: functional, cell-based; outline: as §3
[24] = Cell cycle arrest in human KB/HeLa cells assessed as G2/M phase accumulation at 3.16 nM after 24 hrs by FACS analysis; assay type: functional, cell-based; outline: as §3
[25] = Cell cycle arrest in human KB/HeLa cells assessed as G1 phase accumulation at 3.16 nM after 24 hrs by FACS analysis; assay type: functional, cell-based; outline: as §3
[26] = Cell cycle arrest in human KB/HeLa cells assessed as S phase accumulation at 10 nM after 24 hrs by FACS analysis; assay type: functional, cell-based; outline: as §3
[27] = Cell cycle arrest in human KB/HeLa cells assessed as G2/M phase accumulation at 10 nM after 24 hrs by FACS analysis; assay type: functional, cell-based; outline: as §3
[28] = Cell cycle arrest in human KB/HeLa cells assessed as G1 phase accumulation at 10 nM after 24 hrs by FACS analysis; assay type: functional, cell-based; outline: as §3
[29] = Cell cycle arrest in human KB/HeLa cells assessed as S phase accumulation at 31.6 nM after 24 hrs by FACS analysis; assay type: functional, cell-based; outline: as §3
[30] = Cell cycle arrest in human KB/HeLa cells assessed as G2/M phase accumulation at 31.6 nM after 24 hrs by FACS analysis; assay type: functional, cell-based; outline: as §3
[31] = Cell cycle arrest in human KB/HeLa cells assessed as G1 phase accumulation at 31.6 nM after 24 hrs by FACS analysis; assay type: functional, cell-based; outline: as §3
[32] = Cell cycle arrest in human KB/HeLa cells assessed as S phase accumulation at 100 nM after 24 hrs by FACS analysis; assay type: functional, cell-based; outline: as §3
[33] = Cell cycle arrest in human KB/HeLa cells assessed as G2/M phase accumulation at 100 nM after 24 hrs by FACS analysis; assay type: functional, cell-based; outline: as §3
[34] = Cell cycle arrest in human KB/HeLa cells assessed as G1 phase accumulation at 100 nM after 24 hrs by FACS analysis; assay type: functional, cell-based; outline: as §3
[35] = Cell cycle arrest in human KB/HeLa cells assessed as S phase accumulation at 316 nM after 24 hrs by FACS analysis; assay type: functional, cell-based; outline: as §3
[36] = Cell cycle arrest in human KB/HeLa cells assessed as G2/M phase accumulation at 316 nM after 24 hrs by FACS analysis; assay type: functional, cell-based; outline: as §3
[37] = Cell cycle arrest in human KB/HeLa cells assessed as G1 phase accumulation at 316 nM after 24 hrs by FACS analysis; assay type: functional, cell-based; outline: as §3
[38] = Cell cycle arrest in human KB/HeLa cells assessed as S phase accumulation at 1000 nM after 24 hrs by FACS analysis; assay type: functional, cell-based; outline: as §3
[39] = Cell cycle arrest in human KB/HeLa cells assessed as G2/M phase accumulation at 1000 nM after 24 hrs by FACS analysis; assay type: functional, cell-based; outline: as §3
[40] = Cell cycle arrest in human KB/HeLa cells assessed as G1 phase accumulation at 1000 nM after 24 hrs by FACS analysis; assay type: functional, cell-based; outline: as §3
[41] = target: T1, Tubulin (Sus scrofa, UniProt P02554+P02550); experiment: Displacement of [3H]Colchicine from pig biotinylated tubulin after 2 hrs by SPA; assay type: protein assay
[42] = target: T1, Tubulin; experiment: Displacement of [3H]paclitaxel from pig biotinylated tubulin after 2 hrs by SPA; assay type: protein assay
[43] = system: K562; experiment: Antiproliferative activity against human K562 cells after 48 hrs; assay type: functional, cell-based; conditions: K562, 48 h
Outline: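 K562 cells (RPMI 1640, 10% FBS, 37 °C, 5% CO2) plated at 2 × 10⁵ cells/mL. Compounds dissolved in DMSO/methanol 1:1, vehicle 0.5%. Cells counted in a Neubauer chamber after 48 h and expressed as % of untreated control. Triplicate wells, three experiments. IC50 from nonlinear regression.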

[44] = target: T1, Tubulin; experiment: Inhibition of pig brain tubulin polymerization after 30 mins by turbidimetric assay
Outline: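 Microtubule protein from porcine brain (80–90% tubulin, 10–20% MAPs), purified by two disassembly/reassembly cycles. Assay buffer: 20 mM PIPES pH 6.8, 80 mM NaCl, 0.5 mM MgCl2, 1 mM EGTA, 1 mM DTT. Protein at 1.2 mg/mL with 0.6 mM GTP final, 1% DMSO final, 37 °C.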

## COc1ccc(C(=O)C=C2c3ccccc3C(=O)c3ccccc32)cc1
[1]
  IC50: 60 nM
[2]
  IC50: 60 nM
[3]
  IC50: 60 nM
[4]
  IC50: 70 nM
[5]
  IC50: 80 nM
[6]
  IC50: > 9000 nM
[7]
  IC50: 50 nM
[8]
  IC50: 50 nM
[9]
  IC50: 50 nM
[10]
  IC50: 50 nM
[11]
  IC50: 40 nM
[12]
  IC50: 50 nM
[13]
  EC50: 90 nM
[14]
  Activity: 26.1%
[15]
  Activity: 13.2%
[16]
  Activity: 60.7%
[17]
  Activity: 27.1%
[18]
  Activity: 10.8%
[19]
  Activity: 62.1%
[20]
  Activity: 26.1%
[21]
  Activity: 11.6%
[22]
  Activity: 62.3%
[23]
  Activity: 26.2%
[24]
  Activity: 11.8%
[25]
  Activity: 62%
[26]
  Activity: 26%
[27]
  Activity: 11.3%
[28]
  Activity: 62.7%
[29]
  Activity: 34.1%
[30]
  Activity: 8.4%
[31]
  Activity: 57.5%
[32]
  Activity: 16.7%
[33]
  Activity: 74.9%
[34]
  Activity: 8.4%
[35]
  Activity: 6.2%
[36]
  Activity: 92.8%
[37]
  Activity: 1%
[38]
  Activity: 9.2%
[39]
  Activity: 88.5%
[40]
  Activity: 2.3%
[41]
  IC50: 400 nM
[42]
  IC50: > 100000 nM
[43]
  IC50: 70 nM
[44]
  IC50: 520 nM

## COc1ccc(C(=O)C=C2c3ccccc3C(=O)c3ccccc32)cc1OC
[1]
  IC50: 1080 nM
[3]
  IC50: 2700 nM
[4]
  IC50: 1400 nM
[5]
  IC50: 510 nM
[6]
  IC50: > 9000 nM
[7]
  IC50: 370 nM
[8]
  IC50: 440 nM
[9]
  IC50: 970 nM
[10]
  IC50: 970 nM
[11]
  IC50: 900 nM
[12]
  IC50: 1100 nM
[43]
  IC50: 1300 nM
[44]
  IC50: 6000 nM

## CC[C@]1(O)C[C@H]2CN(CCc3c([nH]c4ccccc34)[C@@](C(=O)OC)(c3cc4c(cc3OC)N(C=O)[C@H]3[C@@](O)(C(=O)OC)[C@H](OC(C)=O)[C@]5(CC)C=CCN6CC[C@]43[C@@H]65)C2)C1 [VINCRISTINE]
[13]
  EC50: 2.4 nM
[14]
  Activity: 27.7%
[15]
  Activity: 11.1%
[16]
  Activity: 61.2%
[17]
  Activity: 24%
[18]
  Activity: 11.7%
[19]
  Activity: 64.5%
[20]
  Activity: 28.3%
[21]
  Activity: 17.2%
[22]
  Activity: 53.7%
[23]
  Activity: 26%
[24]
  Activity: 65.8%
[25]
  Activity: 6.5%
[26]
  Activity: 6.5%
[27]
  Activity: 13.1%
[28]
  Activity: 86.7%
[29]
  Activity: 0.5%
[30]
  Activity: 7.2%
[31]
  Activity: 92.6%
[32]
  Activity: 1%
[33]
  Activity: 4.8%
[34]
  Activity: 95.1%
[35]
  Activity: 0.2%
[36]
  Activity: 5.9%
[37]
  Activity: 93.8%

Reference: ChEMBL document CHEMBL1140930 (J Med Chem, 2009)
